The values below come from ChEMBL document CHEMBL2321744 (J Med Chem, 2013).

pIC50: −log10 of the molar value. Active and inactive are the calls of the source. The calls are words filed in the database; no cut-off is given here.

The target in data set [1] is T1, Phospholipase D2 (Homo sapiens, UniProt O14939). The data set is described as follows: Inhibition of GFP-tagged PLD2 in human HEK293 cells assessed as deuterated 1-butanol incorporation pretreated for 5 mins prior to substrate addition measured after 30 mins by mass spectrometry.
A further data set has as its target T2, Phospholipase D1 (Homo sapiens, UniProt Q13393).
T2 sequence (Q13393 whole entry): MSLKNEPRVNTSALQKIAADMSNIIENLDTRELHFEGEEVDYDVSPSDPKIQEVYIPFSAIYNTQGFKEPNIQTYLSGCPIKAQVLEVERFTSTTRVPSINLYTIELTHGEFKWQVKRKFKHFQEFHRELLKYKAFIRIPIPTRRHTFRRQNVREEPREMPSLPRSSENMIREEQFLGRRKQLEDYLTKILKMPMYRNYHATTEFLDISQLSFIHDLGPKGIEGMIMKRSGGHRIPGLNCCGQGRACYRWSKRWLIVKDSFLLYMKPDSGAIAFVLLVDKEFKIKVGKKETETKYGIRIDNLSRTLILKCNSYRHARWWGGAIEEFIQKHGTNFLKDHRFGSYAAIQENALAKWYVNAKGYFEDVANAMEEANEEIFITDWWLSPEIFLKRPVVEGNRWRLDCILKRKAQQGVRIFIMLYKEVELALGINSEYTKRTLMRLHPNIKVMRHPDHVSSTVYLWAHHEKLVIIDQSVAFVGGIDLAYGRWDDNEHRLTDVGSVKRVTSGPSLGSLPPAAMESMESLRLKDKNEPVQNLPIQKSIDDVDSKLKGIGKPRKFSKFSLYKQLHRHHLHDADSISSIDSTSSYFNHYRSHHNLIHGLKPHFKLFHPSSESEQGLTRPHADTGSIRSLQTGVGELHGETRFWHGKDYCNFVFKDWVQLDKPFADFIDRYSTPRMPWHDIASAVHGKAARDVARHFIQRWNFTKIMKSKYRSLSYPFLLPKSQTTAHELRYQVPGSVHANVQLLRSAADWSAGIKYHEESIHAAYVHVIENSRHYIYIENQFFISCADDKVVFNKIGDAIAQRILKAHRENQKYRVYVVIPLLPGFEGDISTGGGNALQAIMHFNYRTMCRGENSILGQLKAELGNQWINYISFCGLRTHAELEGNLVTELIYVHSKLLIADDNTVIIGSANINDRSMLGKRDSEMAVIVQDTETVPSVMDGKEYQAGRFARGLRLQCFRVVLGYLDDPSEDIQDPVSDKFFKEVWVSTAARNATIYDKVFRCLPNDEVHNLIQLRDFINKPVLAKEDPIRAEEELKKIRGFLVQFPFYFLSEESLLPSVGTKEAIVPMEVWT
Description: Inhibition of PLD1 in human Calu-1 cells assessed as deuterated 1-butanol incorporation pretreated for 5 mins prior to substrate addition measured after 30 mins by mass spectrometry.

A short description of data set [2]: Stability of the compound in PBS buffer up to 48 hrs. The class given is physicochemical.
The target in another data set is hERG (KCNH2) (Homo sapiens, UniProt Q12809). Description: Inhibition of human ERG at 10 uM by radioligand binding assay.
The test system of the next data set is U-87 MG. Description: Increase in caspase 3/7 activation in human U87MG cells after 6 to 72 hrs under serum free conditions. The class given is functional, cell-based. Conditions: U-87MG ATCC.
The nature of data set [3]: Cytotoxicity against human U87MG cells assessed as cell viability up to 10 uM by WST-1 assay in presence of 10% FBS relative to control. The class given is cell-based. Conditions: u-87mg atcc. The procedure, abridged: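 U87-MG cells in 10% FBS were exposed to compound at concentrations up to 10 μM. Viability was compared with DMSO vehicle.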
On the technique in general: Tetrazolium dyes change colour on reduction, which living cells bring about.

Data set [4] is described as follows: Solubility of the compound in PBS buffer. The class given is physicochemical.
A short description of data set [5]: in vivo. Conditions: black6 (printed 'balck6'), mouse, lung, ip, 10 mg/kg.
In data set [6] the target is T1, Phospholipase D2. Conditions: U-87MG ATCC.
The nature of data set [7]: in vivo. Conditions: black6 (printed 'balck6'), mouse, brain, ip, 10 mg/kg.

The pIC50 is −log10 of the IC50, conventionally taken in molar units. As a reminder, the inhibition is how much of the control response was suppressed. As a reminder, the AUC is the area under the concentration-time curve, a measure of exposure. Read a low AUC as low exposure.

T1 sequence (O14939 whole entry): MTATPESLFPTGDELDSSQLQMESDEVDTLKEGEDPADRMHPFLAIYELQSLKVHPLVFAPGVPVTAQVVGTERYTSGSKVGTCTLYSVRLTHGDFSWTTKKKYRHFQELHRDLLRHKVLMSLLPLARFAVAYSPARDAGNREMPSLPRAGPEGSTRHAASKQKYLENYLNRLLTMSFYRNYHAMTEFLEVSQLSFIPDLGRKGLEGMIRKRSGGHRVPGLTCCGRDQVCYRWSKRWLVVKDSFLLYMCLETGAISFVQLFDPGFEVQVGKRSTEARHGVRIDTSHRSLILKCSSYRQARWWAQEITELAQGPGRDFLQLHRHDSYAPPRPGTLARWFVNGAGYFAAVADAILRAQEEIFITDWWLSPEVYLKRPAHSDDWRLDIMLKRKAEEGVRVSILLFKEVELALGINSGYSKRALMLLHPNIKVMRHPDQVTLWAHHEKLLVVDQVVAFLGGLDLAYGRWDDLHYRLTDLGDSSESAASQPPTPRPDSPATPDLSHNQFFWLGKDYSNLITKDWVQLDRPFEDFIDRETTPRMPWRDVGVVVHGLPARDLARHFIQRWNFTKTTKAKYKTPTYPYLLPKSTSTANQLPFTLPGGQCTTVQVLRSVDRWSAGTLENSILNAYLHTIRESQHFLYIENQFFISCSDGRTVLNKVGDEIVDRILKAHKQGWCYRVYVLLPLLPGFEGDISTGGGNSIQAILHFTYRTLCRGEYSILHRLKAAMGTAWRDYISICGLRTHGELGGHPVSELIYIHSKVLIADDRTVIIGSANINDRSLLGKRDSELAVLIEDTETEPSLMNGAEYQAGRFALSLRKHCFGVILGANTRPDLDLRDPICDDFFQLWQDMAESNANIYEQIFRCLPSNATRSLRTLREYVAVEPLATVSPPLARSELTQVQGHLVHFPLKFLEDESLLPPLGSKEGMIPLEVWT
Sequence of hERG (KCNH2) (Q12809 whole entry): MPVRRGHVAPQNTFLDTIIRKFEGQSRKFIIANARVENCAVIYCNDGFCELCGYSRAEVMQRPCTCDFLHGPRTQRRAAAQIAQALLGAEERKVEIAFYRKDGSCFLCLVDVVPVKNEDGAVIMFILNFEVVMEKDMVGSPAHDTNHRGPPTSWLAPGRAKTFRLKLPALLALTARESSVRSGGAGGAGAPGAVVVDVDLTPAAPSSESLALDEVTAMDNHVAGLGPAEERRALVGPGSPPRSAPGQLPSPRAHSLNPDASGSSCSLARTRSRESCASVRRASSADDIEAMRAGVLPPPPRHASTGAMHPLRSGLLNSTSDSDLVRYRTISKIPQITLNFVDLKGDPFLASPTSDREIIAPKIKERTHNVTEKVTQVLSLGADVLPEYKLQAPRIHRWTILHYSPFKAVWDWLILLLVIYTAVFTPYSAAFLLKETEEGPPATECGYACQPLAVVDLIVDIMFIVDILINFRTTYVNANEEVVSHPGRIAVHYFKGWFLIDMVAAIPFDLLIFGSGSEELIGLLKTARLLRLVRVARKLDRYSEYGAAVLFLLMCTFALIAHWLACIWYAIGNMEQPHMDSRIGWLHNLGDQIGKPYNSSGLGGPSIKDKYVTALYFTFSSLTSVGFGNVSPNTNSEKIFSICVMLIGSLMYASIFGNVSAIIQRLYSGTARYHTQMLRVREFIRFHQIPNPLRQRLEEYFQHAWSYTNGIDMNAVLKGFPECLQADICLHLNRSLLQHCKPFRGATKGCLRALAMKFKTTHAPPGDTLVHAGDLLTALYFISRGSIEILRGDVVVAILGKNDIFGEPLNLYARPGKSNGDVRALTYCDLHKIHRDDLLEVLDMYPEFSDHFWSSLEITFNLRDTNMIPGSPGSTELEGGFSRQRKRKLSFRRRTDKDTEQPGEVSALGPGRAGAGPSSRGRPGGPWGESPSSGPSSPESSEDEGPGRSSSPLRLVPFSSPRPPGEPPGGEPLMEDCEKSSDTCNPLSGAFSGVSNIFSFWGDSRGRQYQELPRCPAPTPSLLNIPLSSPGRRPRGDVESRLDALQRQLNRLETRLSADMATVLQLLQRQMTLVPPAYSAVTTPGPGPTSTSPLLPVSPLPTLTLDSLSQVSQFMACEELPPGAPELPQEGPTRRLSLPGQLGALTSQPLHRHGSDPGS

With `O=C(NCCN1CCC2(CC1)C(=O)NCN2c1cccc(F)c1)c1ccc(Br)cc1`, the pIC50 was 6.70 on Phospholipase D2 [1] and 5.81 on Phospholipase D1.
Consider `C[C@H](CN1CCC2(CC1)C(=O)NCN2c1cccc(F)c1)NC(=O)c1ccc(F)c(F)c1`, for which the pIC50 on Phospholipase D2 [1] is 5.46; at Phospholipase D1, 5.85.
For the compound `O=C(NCCN1CCC2(CC1)C(=O)NCN2c1cccc(F)c1)c1ccc(F)cc1`, the pIC50 at Phospholipase D2 [1] is 6.46.
For the compound `Cc1cccc(N2CNC(=O)C23CCN(C[C@H](C)NC(=O)c2ccc(Br)cc2)CC3)c1`, the Stability result in [2] is “Stable”. Besides, at hERG (KCNH2), the inhibition at 10 µM is above 50%. Besides, the result with U-87 MG was Active. Also, in [3], the Activity entry is “Non-toxic”. Further, the solubility entry in [4] is reported as “soluble”.
Regarding `C[C@@H](CN1CCC2(CC1)C(=O)NCN2c1cccc(F)c1)NC(=O)c1ccc(F)cc1`, the pIC50 on Phospholipase D2 [1] was 7.46; on Phospholipase D1, 7.70.
In the case of `C[C@H](CN1CCC2(CC1)C(=O)NCN2c1cccc(F)c1)NC(=O)c1ccc(Br)cc1`, the negative logarithm of the IC50 (pIC50) at Phospholipase D2 [1] was 6.10.
`C[C@H](CN1CCC2(CC1)C(=O)NCN2c1cccc(F)c1)NC(=O)c1ccc(F)cc1`: the pIC50 on Phospholipase D2 [1] was 5.97; at Phospholipase D1, 6.12.
Regarding `C[C@@H](CN1CCC2(CC1)C(=O)NCN2c1cccc(F)c1)NC(=O)c1ccc(F)c(F)c1`, the results for the pIC50 on Phospholipase D2 [1] and on Phospholipase D1 were 6.92 and 7.07, respectively.
With `O=C(NCCN1CCC2(CC1)C(=O)NCN2c1cccc(F)c1)c1ccc(F)c(F)c1`, the exposure (AUC) at 6 h in the data set “in vivo [5]” amounted to 4.61 µM·h; in the data set “in vivo [7]”, 0.08 µM·h. Moreover, the Stability result in data set [2] is “Stable”. Moreover, at Phospholipase D2 [6], the inhibition result is “Dose-dependent effect”. In addition, the Activity result in [3] is “Non-toxic”. Moreover, the solubility entry in data set [4] is on record as “soluble”.
